Reference: ChEMBL document CHEMBL3272292, “2-(2-Aminoethylamino)-1,2-diphenylethanol derivatives, a new class of topical antiinflammatory agents” (1977)

Assays:
Format in all cases: functional
[1] = test system: Rattus norvegicus; test: Antiinflammatory activity in immature rat assessed as inhibition of cantharidin-induced inflammation at 50 ug administered topically to outer surface of ear after 72 hrs relative to control
Procedure, shortened: (§1)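 Test compounds applied topically to outer ear surface together with cantharidin, groups of 8-10 immature rats (50-60 g). Controls: vehicle-only group and cantharidin-only group. […] Significance vs irritant group by Student's t test or Fieller's theorem.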

[2] = test system: Rattus norvegicus; test: Antiinflammatory activity in immature rat assessed as inhibition of cantharidin-induced inflammation at 100 ug administered topically to outer surface of ear after 72 hrs relative to control; procedure, shortened: as §1
[3] = test system: Rattus norvegicus; test: Antiinflammatory activity in immature rat assessed as inhibition of cantharidin-induced inflammation at 200 ug administered topically to outer surface of ear after 72 hrs relative to control; procedure, shortened: as §1
[4] = test system: Rattus norvegicus; test: Antiinflammatory activity in immature rat assessed as inhibition of cantharidin-induced inflammation at 400 ug administered topically to outer surface of ear after 72 hrs relative to control; procedure, shortened: as §1
[5] = test system: Rattus norvegicus; test: Antiinflammatory activity in immature rat assessed as inhibition of cantharidin-induced inflammation at 800 ug administered topically to outer surface of ear after 72 hrs relative to control; procedure, shortened: as §1
[6] = test system: Rattus norvegicus; test: Antiinflammatory activity in immature rat assessed as inhibition of cantharidin-induced inflammation at 5 ug administered topically to outer surface of ear after 72 hrs relative to control; procedure, shortened: as §1
[7] = test system: Rattus norvegicus; test: Antiinflammatory activity in immature rat assessed as inhibition of cantharidin-induced inflammation at 10 ug administered topically to outer surface of ear after 72 hrs relative to control; procedure, shortened: as §1
[8] = test system: Rattus norvegicus; test: Antiinflammatory activity in immature rat assessed as inhibition of cantharidin-induced inflammation at 20 ug administered topically to outer surface of ear after 72 hrs relative to control; procedure, shortened: as §1
[9] = test system: Rattus norvegicus; test: Antiinflammatory activity in immature rat assessed as inhibition of cantharidin-induced inflammation at 40 ug administered topically to outer surface of ear after 72 hrs relative to control; procedure, shortened: as §1
[10] = test system: Rattus norvegicus; test: Antiinflammatory activity in immature rat assessed as inhibition of cantharidin-induced inflammation at 80 ug administered topically to outer surface of ear after 72 hrs relative to control; procedure, shortened: as §1
[11] = test system: Rattus norvegicus; test: Antiinflammatory activity in rat assessed as reduction in dry ganuloma tissue surrounding implanted cotton pellet at 10 ug per pellet after 72 hrs relative to control; design: scale not given: the % may be the effect or the level left
Procedure, shortened: (§2)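 Compound dissolved in ethanol, applied to cotton pellets and dried at room temperature. Two pellets implanted sc per rat, ten rats per dose group. Pellets removed at autopsy 72 h later. Activity read as reduction in dry granuloma tissue around pellets vs control group. Significance by Student's t test or Fieller's theorem.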

[12] = test system: Rattus norvegicus; test: Antiinflammatory activity in rat assessed as reduction in dry ganuloma tissue surrounding implanted cotton pellet at 20 ug per pellet after 72 hrs relative to control; design: scale not given: the % may be the effect or the level left; procedure, shortened: as §2
[13] = test system: Rattus norvegicus; test: Antiinflammatory activity in rat assessed as reduction in dry ganuloma tissue surrounding implanted cotton pellet at 40 ug per pellet after 72 hrs relative to control; design: scale not given: the % may be the effect or the level left; procedure, shortened: as §2
[14] = test system: Rattus norvegicus; test: Antiinflammatory activity in rat assessed as reduction in dry ganuloma tissue surrounding implanted cotton pellet at 80 ug per pellet after 72 hrs relative to control; design: scale not given: the % may be the effect or the level left; procedure, shortened: as §2
[15] = test system: Rattus norvegicus; test: Antiinflammatory activity in immature rat assessed as inhibition of cantharidin-induced inflammation at 888 ug administered topically to outer surface of ear after 72 hrs relative to control; procedure, shortened: as §1
[16] = test system: Rattus norvegicus; test: Antiinflammatory activity in rat assessed as reduction in dry ganuloma tissue surrounding implanted cotton pellet at 1000 ug per pellet after 72 hrs relative to control; design: scale not given: the % may be the effect or the level left; procedure, shortened: as §2
[17] = test system: Rattus norvegicus; test: Antiinflammatory activity in rat assessed as reduction in dry ganuloma tissue surrounding implanted cotton pellet at 2000 ug per pellet after 72 hrs relative to control; design: scale not given: the % may be the effect or the level left; procedure, shortened: as §2
[18] = test system: Rattus norvegicus; test: Antiinflammatory activity in rat assessed as reduction in dry ganuloma tissue surrounding implanted cotton pellet at 4000 ug per pellet after 72 hrs relative to control; design: scale not given: the % may be the effect or the level left; procedure, shortened: as §2
[19] = test system: Rattus norvegicus; test: Antiinflammatory activity in rat assessed as reduction in dry ganuloma tissue surrounding implanted cotton pellet at 8000 ug per pellet after 72 hrs relative to control; design: scale not given: the % may be the effect or the level left; procedure, shortened: as §2
[20] = test system: Rattus norvegicus; test: Antiinflammatory activity in immature rat assessed as inhibition of cantharidin-induced inflammation at 924 ug administered topically to outer surface of ear after 72 hrs relative to control; procedure, shortened: as §1

CN(C)CCN[C@@H](c1ccccc1)[C@@H](O)c1ccccc1 (racemic)
inhibition (INH) [1]: 0%
inhibition (INH) [2]: 0%
inhibition (INH) [3]: 8%
inhibition (INH) [4]: 0%
inhibition (INH) [5]: 0%

NCCN[C@@H](c1ccccc1)[C@H](O)c1ccccc1 (racemic)
inhibition (INH) [2]: 7%
inhibition (INH) [3]: 9%
inhibition (INH) [4]: 56%
inhibition (INH) [5]: 88%

CC(=O)NCCN(C(C)=O)[C@@H](c1ccccc1)[C@@H](O)c1ccccc1 (racemic)
inhibition (INH) [1]: 0%
inhibition (INH) [2]: 11%
inhibition (INH) [3]: 9%
inhibition (INH) [4]: 0%
inhibition (INH) [5]: 40%

CN(C)CCCN[C@@H](c1ccccc1)[C@@H](O)c1ccccc1 (racemic)
inhibition (INH) [1]: 9%
inhibition (INH) [2]: 0%
inhibition (INH) [3]: 16%
inhibition (INH) [4]: 9%
inhibition (INH) [5]: 32%

C[C@@H]1C[C@H]2[C@@H]3CCC4=CC(=O)C=C[C@]4(C)[C@@]3(F)[C@@H](O)C[C@]2(C)[C@@]1(O)C(=O)CO [DEXAMETHASONE]
inhibition (INH) [6]: 17%
inhibition (INH) [7]: 25%
inhibition (INH) [8]: 30%
inhibition (INH) [9]: 53%
inhibition (INH) [10]: 76%
Activity [11]: 16%
Activity [12]: 28%
Activity [13]: 34%
Activity [14]: 49%

CC(=O)NCCN(C(C)=O)[C@@H](c1ccccc1)[C@@H](OC(C)=O)c1ccccc1 (racemic)
inhibition (INH) [1]: 6%
inhibition (INH) [2]: 13%
inhibition (INH) [3]: 7%
inhibition (INH) [4]: 13%
inhibition (INH) [5]: 0%

CC12C(=O)N(CCNC(c3ccccc3)C(O)c3ccccc3)C(=O)C1(C)C1CCC2O1 (stereo not drawn)
inhibition (INH) [15]: 0%

Cc1ccc([C@H](O)[C@@H](NCCN)c2ccccc2)cc1 (racemic)
inhibition (INH) [1]: 12%
inhibition (INH) [2]: 9%
inhibition (INH) [3]: 5%
inhibition (INH) [4]: 53%
inhibition (INH) [5]: 68%

NCCCN[C@@H](c1ccccc1)[C@@H](O)c1ccccc1 (racemic)
inhibition (INH) [1]: 0%
inhibition (INH) [2]: 8%
inhibition (INH) [3]: 21%
inhibition (INH) [4]: 29%
inhibition (INH) [5]: 51%

NCCNC(c1ccccc1)C(O)c1ccccc1 (stereo in doubt; 8a)
inhibition (INH) [1]: 7%
inhibition (INH) [2]: 1%
inhibition (INH) [3]: 19%
inhibition (INH) [4]: 51%
inhibition (INH) [5]: 87%

CC(C)=NCCN[C@@H](c1ccccc1)[C@@H](O)c1ccccc1 (relative stereo)
inhibition (INH) [1]: 14%
inhibition (INH) [2]: 13%
inhibition (INH) [3]: 10%
inhibition (INH) [4]: 59%
inhibition (INH) [5]: 87%

NCCN[C@@H](c1ccccc1)[C@@H](O)c1ccc(Cl)cc1 (racemic)
inhibition (INH) [1]: 20%
inhibition (INH) [2]: 23%
inhibition (INH) [3]: 35%
inhibition (INH) [4]: 64%
inhibition (INH) [5]: 90%

CC(=O)NCCN[C@@H](c1ccccc1)[C@@H](O)c1ccccc1 (racemic)
inhibition (INH) [1]: 0%
inhibition (INH) [2]: 3%
inhibition (INH) [3]: 0%
inhibition (INH) [4]: 3%
inhibition (INH) [5]: 5%

CN(CCN)[C@@H](c1ccccc1)[C@@H](O)c1ccccc1 (racemic)
inhibition (INH) [1]: 0%
inhibition (INH) [2]: 8%
inhibition (INH) [3]: 1%
inhibition (INH) [4]: 11%
inhibition (INH) [5]: 41%

NCCCCN[C@@H](c1ccccc1)[C@@H](O)c1ccccc1 (racemic)
inhibition (INH) [1]: 10%
inhibition (INH) [2]: 5%
inhibition (INH) [3]: 37%
inhibition (INH) [4]: 54%
inhibition (INH) [5]: 87%

NCCN[C@@H](c1ccccc1)[C@@H](O)c1ccccc1 (racemic)
inhibition (INH) [1]: 19%
inhibition (INH) [2]: 19%
inhibition (INH) [3]: 46%
inhibition (INH) [4]: 72%
inhibition (INH) [5]: 88%
Activity [16]: 19%
Activity [17]: 28%
Activity [18]: 44%
Activity [19]: 49%

NCCNC(c1ccccc1)C(O)c1ccccc1 (single isomer, unassigned; (+))
inhibition (INH) [2]: 2%
inhibition (INH) [3]: 0%
inhibition (INH) [4]: 29%
inhibition (INH) [5]: 96%

NCCN[C@@H](c1ccc(Cl)cc1)[C@@H](O)c1ccc(Cl)cc1 (racemic)
inhibition (INH) [1]: 16%
inhibition (INH) [2]: 10%
inhibition (INH) [3]: 16%
inhibition (INH) [4]: 15%
inhibition (INH) [5]: 17%

NCCN[C@@H](c1ccc(Cl)cc1)[C@@H](O)c1ccccc1 (racemic)
inhibition (INH) [1]: 3%
inhibition (INH) [2]: 0%
inhibition (INH) [3]: 12%
inhibition (INH) [4]: 35%
inhibition (INH) [5]: 89%

O[C@@H](c1ccccc1)[C@@H](NCCN[C@@H](c1ccccc1)[C@@H](O)c1ccccc1)c1ccccc1
inhibition (INH) [1]: 14%
inhibition (INH) [2]: 0%
inhibition (INH) [3]: 17%
inhibition (INH) [4]: 5%
inhibition (INH) [5]: 0%

CC1(C(=O)O)C2CCC(O2)C1(C)C(=O)NCCNC(c1ccccc1)C(O)c1ccccc1 (stereo not drawn)
inhibition (INH) [20]: 67%

CNCCN[C@@H](c1ccccc1)[C@@H](O)c1ccccc1 (racemic)
inhibition (INH) [1]: 15%
inhibition (INH) [2]: 20%
inhibition (INH) [3]: 20%
inhibition (INH) [4]: 6%
inhibition (INH) [5]: 26%
